Results collected from several papers.
Lines come from different studies, so protocols differ.
Target: Dual specificity mitogen-activated protein kinase kinase 2 (MAP2K2, Homo sapiens, UniProt P36507)

`O=C(NS(=O)(=O)c1ccc(NCC2CCOCC2)c([N+](=O)[O-])c1)c1ccc(N2CCN(Cc3ccc(C(F)(F)F)cc3-c3ccc(Cl)cc3)CC2)cc1Oc1cnc2[nH]ccc2c1` gave a remaining binding of 100% (cell-free assay, competition with immobilised ligand; 1 µM).
The remaining binding of `N#Cc1ccccc1CSc1nnc2c(n1)[nH]c1ccccc12` is reported as 87% (binding, competition with immobilised ligand; 10 µM).
The remaining binding of `CCN1CCN(Cc2ccc(C(=O)Nc3ccc(C)c(Oc4ccc5c(c4)CC(=O)N5)c3)cc2C(F)(F)F)CC1` is reported as 100% (binding, competition with immobilised ligand; 1 µM).
With `O=C(c1ccc(Nc2nccc(-c3cc4ccccc4s3)n2)cc1)N1CCC(N2CCCC2)CC1` the remaining binding was 60% (binding, competition with immobilised ligand; 1 µM).
`CN(CCCC(F)(F)F)c1nccc(-c2cnn3ncccc23)n1` has a remaining binding of 100% (binding; 1 µM).
`COc1cnc(Nc2cccc(S(N)(=O)=O)c2)nc1N1CCN(c2ccccc2)C(=O)C1` gave a remaining binding of 94% (binding, competition with immobilised ligand; 1 µM).
For `CC(=O)c1c(NS(C)(=O)=O)c2cc(-c3ccc(Cl)cc3)c(-c3ccc(Cl)cc3Cl)nc2n(C)c1=O`, the remaining binding was 100% (cell-free assay, competition with immobilised ligand; 1 µM).
With `N[C@@H]1CCN(c2nccc(-c3cnn4ncccc34)n2)C1` the remaining binding was 84% (binding; 1 µM).
With `FC(F)(F)Oc1cccc(-c2cnc3ccc(-c4ccncc4)nn23)c1` the remaining binding was 72% (cell-free assay, competition with immobilised ligand; 5 µM).
`COc1ccnn2ncc(-c3ccnc(N(C)C)n3)c12` has a remaining binding of 100% (binding; 1 µM).
`C[C@@]1(Cc2ccc(C#N)cc2)C(=O)N(c2cc(Cl)cc(Cl)c2)c2ncc(C(=O)NC3(c4nc(C5CCC5)no4)CC3)n21` gave a remaining binding of 99% (cell-free assay, competition with immobilised ligand; 1 µM).
For `Cc1cnn2ncc(-c3ccnc(N(C)C)n3)c2c1`, the remaining binding was 100% (binding; 1 µM).
For `C[C@@H]1CN(c2ccc3ncc(-c4ccc5[nH]nc(C6CC6)c5c4)n3n2)C[C@H](C)O1`, the remaining binding was 100% (binding, competition with immobilised ligand; 0.5 µM).
The remaining binding of `COc1ncc2cc3ccccc3nc2c1C#N` is reported as 92% (cell-free assay, competition with immobilised ligand; 5 µM).
The remaining binding of `O=C(c1ccc(Nc2ncc(Cl)c(-c3ccc(Cl)s3)n2)cc1)N1CCC(N2CCCC2)CC1` is reported as 15% (binding, competition with immobilised ligand; 1 µM).
With `CN(c1nccc(-c2cnn3ncccc23)n1)C1CC1` the remaining binding was 100% (binding; 1 µM).
For `CC(=O)Nc1c(C(C)=O)c(=O)n(C)c2nc(-c3ccc(Cl)cc3Cl)c(-c3ccc(Cl)cc3)cc12`, the remaining binding was 100% (cell-free assay, competition with immobilised ligand; 1 µM).
`O=C(NCCCN1CCOCC1)c1ccc(Nc2nccc(-c3cc4ccccc4s3)n2)cc1` gave a remaining binding of 79% (binding, competition with immobilised ligand; 1 µM).
The remaining binding of `CN(C)CC#Cc1ccc(OCCCc2sc(N3CCc4cccc(C(=O)Nc5nc6ccccc6s5)c4C3)nc2C(=O)O)c(F)c1` is reported as 100% (cell-free assay, competition with immobilised ligand; 1 µM).
The remaining binding of `O=C(Nc1c[nH]nc1C(=O)NC1CCNCC1)c1cc(F)cc(F)c1` is reported as 90% (binding, competition with immobilised ligand; 1 µM).
With `Cc1noc([C@H]2C[C@@H](c3ccc(C(F)(F)F)cc3)CN(C(=O)N3CCS(=O)(=O)C3)C2)n1` the remaining binding was 90% (cell-free assay, competition with immobilised ligand; 1 µM).
With `c1cnn2ncc(-c3ccnc(N4CCC45COC5)n3)c2c1` the remaining binding was 81% (binding; 1 µM).
`O=C(O)[C@@H]1[C@@H](Cn2nnc3ccccc3c2=O)CC[C@H]1C(=O)c1ccc(OCCC2CCOCC2)cc1` has a remaining binding of 100% (cell-free assay, competition with immobilised ligand; 1 µM).
The remaining binding of `C=CC(=O)N1CCC(C(=O)NCC(=O)N2CCN(c3nc(-c4cnc(N)nc4C(F)F)nc(N4CCOCC4)n3)CC2)CC1` is reported as 59% (binding, competition with immobilised ligand; 1 µM).
